Measurements published in ChEMBL document CHEMBL4177578, “Synthesis, pharmacological activities and molecular docking studies of pyrazolyltriazoles as anti-bacterial and anti-inflammatory agents” (Bioorg Med Chem, 2017).
Converted amounts (≈) assume the structure as drawn. The source made the active and inactive calls. No cut-off for these calls is given here.

Key:
Format in all cases: functional
Micrococcus luteus [1] = assay: Antimicrobial activity against Micrococcus luteus at 1 mg/ml incubated for 20 to 30 mins followed by incubation for 24 hrs at 37 degC by agar plate method
Procedure, shortened: (§1)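 Agar well diffusion on nutrient agar. Plates swabbed with 60 µL inoculum; 8 mm wells loaded with 100 µL of compound at 1.0 mg/mL. Held 20–30 min at 4 °C for diffusion, then 24 h at 37 °C. Inhibition zone diameter read in mm. Triplicate.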

Staphylococcus aureus = assay: Antimicrobial activity against Staphylococcus aureus at 1 mg/ml incubated for 20 to 30 mins followed by incubation for 24 hrs at 37 degC by agar plate method; procedure, shortened: as §1
Salmonella typhi [2] = assay: Antimicrobial activity against Salmonella typhi at 1 mg/ml incubated for 20 to 30 mins followed by incubation for 24 hrs at 37 degC by agar plate method; settings: for diameter of the inhibition zone (DIZ): Salmonella enterica subsp. enterica serovar Typhi
Procedure, shortened: (§2)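 Agar well diffusion on nutrient agar. Plates swabbed with 60 µL inoculum, 8 mm wells loaded with 100 µL sample at 1.0 mg/mL, streptomycin standard and control in separate wells. Plates held 20–30 min at 4 °C for diffusion, then 24 h at 37 °C. Zone diameter read in mm; triplicate.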

Salmonella paratyphi [3] = assay: Antimicrobial activity against Salmonella paratyphi at 1 mg/ml incubated for 20 to 30 mins followed by incubation for 24 hrs at 37 degC by agar plate method; settings: for diameter of the inhibition zone (DIZ): Salmonella enterica subsp. enterica serovar Paratyphi A; procedure, shortened: as §2
Micrococcus luteus [4] = assay: Antimicrobial activity against Micrococcus luteus incubated for 12 to 16 hrs by tube dilution method
Procedure, shortened: (§3)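 Tube dilution, serial from 500 to 1.9 µg/mL, plus drug-free control tube. Each tube inoculated with 1 mL culture at OD 0.2, incubated 37 °C for 12–16 h. MIC is the lowest concentration with no growth by turbidity. MBC is found by plating each tube on nutrient agar: the lowest concentration at which all cells are killed.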

Micrococcus luteus [5] = assay: Antimicrobial activity against Micrococcus luteus incubated for 12 to 16 hrs followed by plating in nutrient agar by tube dilution method; procedure, shortened: as §3
Salmonella typhi [6] = assay: Antimicrobial activity against Salmonella typhi incubated for 12 to 16 hrs by tube dilution method
Procedure, shortened: (§4)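 Broth tube dilution, two-fold serial dilutions from 500 to 1.9 µg/mL plus a drug-free control tube. Each tube inoculated with 1 mL culture at OD 0.2 (~McFarland standard), 37 °C for 12-16 h. Turbidity compared with the control tube. MIC is the lowest concentration giving complete growth inhibition.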

Salmonella typhi [7] = assay: Antimicrobial activity against Salmonella typhi incubated for 12 to 16 hrs followed by plating in nutrient agar by tube dilution method
Procedure, shortened: (§5)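 After 12-16 h at 37 °C in tube dilution (500 to 1.9 µg/mL; 1 mL inoculum at OD 0.2), the culture from each tube was plated on nutrient agar. MBC is the concentration at which cells are completely killed.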

Salmonella paratyphi [8] = assay: Antimicrobial activity against Salmonella paratyphi incubated for 12 to 16 hrs by tube dilution method; procedure, shortened: as §4
Salmonella paratyphi [9] = assay: Antimicrobial activity against Salmonella paratyphi incubated for 12 to 16 hrs followed by plating in nutrient agar by tube dilution method; procedure, shortened: as §5
[10] = Anti-inflammatory activity at 50 ug/ml using bovine serum albumin and egg albumin proteins incubated at 37 degC for 20 mins and then heated to 95 degC for 20 mins by UV-visible Spectrophotometry based protein denaturation method
Procedure, shortened: (§6)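 Albumin (bovine serum or egg) at 1% in 50 mM sodium phosphate buffer pH 6.4. Mixture is 0.1 ml test sample (1 mg/ml) plus 0.2 ml albumin, made to 5 ml with buffer. Held 37 °C for 20 min, then 95 °C for 20 min. Cooled to room temperature, turbidity read at 660 nm. % inhibition = (Abs control − Abs sample)/Abs control × 100. Triplicate, averaged.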

[11] = Anti-inflammatory activity at 100 ug/ml using bovine serum albumin and egg albumin proteins incubated at 37 degC for 20 mins and then heated to 95 degC for 20 mins by UV-visible Spectrophotometry based protein denaturation method; procedure, shortened: as §6
[12] = Anti-inflammatory activity using bovine serum albumin and egg albumin proteins incubated at 37 degC for 20 mins and then heated to 95 degC for 20 mins by UV-visible Spectrophotometry based protein denaturation method; procedure, shortened: as §6
[13] = Salmonella enterica subsp. enterica serovar Typhi
[14] = Salmonella enterica subsp. enterica serovar Paratyphi A
[15] = Salmonella enterica, read-out: DIZ

Structure (SMILES) | diameter of the inhibition zone (DIZ) (Micrococcus luteus [1]) | diameter of the inhibition zone (DIZ) (Staphylococcus aureus) | diameter of the inhibition zone (DIZ) (Salmonella typhi [2]) | diameter of the inhibition zone (DIZ) (Salmonella paratyphi [3]) | MIC (Micrococcus luteus [4]) | MBC (Micrococcus luteus [5]) | MIC (Salmonella typhi [6]; [13]) | MBC (Salmonella typhi [7]; [13]) | MIC (Salmonella paratyphi [8]; [14]) | MBC (Salmonella paratyphi [9]; [14]) | inhibition [10] | inhibition [11] | IC50 [12] | other results
c1ccc(-c2cn(Cc3cn(-c4ccccc4)nc3-c3ccccc3)nn2)cc1 | inactive | inactive | inactive | inactive | inactive | inactive | inactive | inactive | inactive | inactive | inactive | inactive | Not Active | –
O=C([O-])Cc1ccccc1Nc1c(Cl)cccc1Cl.[Na+] [DICLOFENAC SODIUM] | – | – | – | – | – | – | – | – | – | – | 66.4% | 93.1% | 53.7 µg/mL | –
COc1ccc(-c2cn(Cc3cn(-c4ccccc4)nc3-c3ccccc3)nn2)cc1 | inactive | inactive | inactive | inactive | inactive | inactive | inactive | inactive | inactive | inactive | inactive | inactive | Not Active | –
COc1ccc(-c2cn(Cc3cn(-c4ccccc4)nc3-c3ccccc3)nn2)c(C)c1 | inactive | inactive | inactive | inactive | inactive | inactive | inactive | inactive | inactive | inactive | inactive | inactive | Not Active | –
CN(C)c1ccc(-c2cn(Cc3cn(-c4ccccc4)nc3-c3ccccc3)nn2)cc1 | inactive | inactive | inactive | inactive | inactive | inactive | inactive | inactive | inactive | inactive | inactive | inactive | Not Active | –
FC(F)(F)c1ccc(-c2cn(Cc3cn(-c4ccccc4)nc3-c3ccccc3)nn2)c(C(F)(F)F)c1 | inactive | inactive | inactive | inactive | inactive | inactive | inactive | inactive | inactive | inactive | inactive | inactive | Not Active | –
COC(=O)c1nnn(Cc2cn(-c3ccc(Cl)cc3)nc2-c2ccccc2)c1C(=O)OC | inactive | inactive | inactive | inactive | inactive | inactive | inactive | inactive | inactive | inactive | inactive | inactive | Not Active | –
Brc1ccc(-c2cn(Cc3cn(-c4ccccc4)nc3-c3ccccc3)nn2)cc1 | inactive | inactive | inactive | inactive | inactive | inactive | inactive | inactive | inactive | inactive | inactive | inactive | Not Active | –
CN[C@@H]1[C@H](O[C@H]2[C@H](O[C@H]3[C@H](O)[C@@H](O)[C@H](N=C(N)N)[C@@H](O)[C@@H]3N=C(N)N)O[C@@H](C)[C@]2(O)C=O)O[C@@H](CO)[C@H](O)[C@H]1O [STREPTOMYCIN] | – | – | – | – | 6.25 µg/mL (≈ 10.7 µM) | 6.25 µg/mL (≈ 10.7 µM) | – | – | – | – | – | – | – | zone of inhibition at 1000 µg/mL (Micrococcus luteus [1]; read-out: DIZ): 22.5 mm; zone of inhibition at 1000 µg/mL (Staphylococcus aureus; read-out: DIZ): 20.3 mm; zone of inhibition at 1000 µg/mL (Salmonella typhi [2]; [15]): 27 mm; zone of inhibition at 1000 µg/mL (Salmonella paratyphi [3]; [15]): 30 mm; MIC (Salmonella typhi [6]; Salmonella enterica): 6.25 µg/mL (≈ 10.7 µM); MBC (Salmonella typhi [7]; Salmonella enterica): 6.25 µg/mL (≈ 10.7 µM); MIC (Salmonella paratyphi [8]; Salmonella enterica): 6.25 µg/mL (≈ 10.7 µM); MBC (Salmonella paratyphi [9]; Salmonella enterica): 6.25 µg/mL (≈ 10.7 µM)
Clc1ccc(-c2cn(Cc3cn(-c4ccccc4)nc3-c3ccccc3)nn2)cc1 | inactive | inactive | inactive | inactive | inactive | inactive | inactive | inactive | inactive | inactive | inactive | inactive | Not Active | –
[N-]=[N+]=NCc1cn(-c2ccccc2)nc1-c1ccc(Cl)cc1Cl | inactive | inactive | inactive | inactive | inactive | inactive | inactive | inactive | inactive | inactive | inactive | inactive | Not Active | –
CCOC(=O)c1nnn(Cc2cn(-c3ccccc3)nc2-c2ccccc2)c1C(=O)OCC | inactive | inactive | inactive | inactive | inactive | inactive | inactive | inactive | inactive | inactive | inactive | inactive | Not Active | –
COC(=O)c1nnn(Cc2cn(-c3ccccc3)nc2-c2ccc(OC)cc2)c1C(=O)OC | inactive | inactive | inactive | inactive | inactive | inactive | inactive | inactive | inactive | inactive | inactive | inactive | Not Active | –
FC(F)(F)c1ccccc1-c1cn(Cc2cn(-c3ccccc3)nc2-c2ccccc2)nn1 | inactive | inactive | inactive | inactive | inactive | inactive | inactive | inactive | inactive | inactive | inactive | inactive | Not Active | –
CCOC(=O)c1nnn(Cc2cn(-c3ccccc3)nc2-c2ccc(OC)cc2)c1C(=O)OCC | inactive | inactive | inactive | inactive | inactive | inactive | inactive | inactive | inactive | inactive | inactive | inactive | Not Active | –
